Assay outcomes as filed in PubChem.
SIRT5 inh – inhibitors of human sirtuin-5 desuccinylase; AID 652115; hit rate 1.1% among 330,000; Purified SirT5, succinyl-peptide AMC, trypsin-coupled fluorescence; inhibition, % at 15 µM; Q9NXA8; in the data active = inhibition above about 15%
Target sequence (Q9NXA8 whole entry, looked up): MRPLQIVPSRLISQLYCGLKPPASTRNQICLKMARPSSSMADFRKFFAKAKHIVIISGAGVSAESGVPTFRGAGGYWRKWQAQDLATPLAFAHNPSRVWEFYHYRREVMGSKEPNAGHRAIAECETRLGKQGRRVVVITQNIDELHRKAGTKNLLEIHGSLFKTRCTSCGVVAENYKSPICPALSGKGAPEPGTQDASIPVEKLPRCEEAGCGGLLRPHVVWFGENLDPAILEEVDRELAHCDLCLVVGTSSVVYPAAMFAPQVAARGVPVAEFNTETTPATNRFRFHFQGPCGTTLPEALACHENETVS
FGF22 binding – shifts melting point of recombinant human FGF22; recombinant FGF22 thermal shift, SYPRO orange fluorescence; percent of sucrose octasulfate shift, DMSO zero; activity (Tm shift, normalised), % at 9.99 µM; AID 651658; hit rate 1.5% among 340,000; Q9HCT0;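 active = mean Tm shift, scaled 0 neutral to 100 positive control, at about 1.3% or above, every replicate too, limit read from the data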
Target sequence (Q9HCT0 whole entry, looked up): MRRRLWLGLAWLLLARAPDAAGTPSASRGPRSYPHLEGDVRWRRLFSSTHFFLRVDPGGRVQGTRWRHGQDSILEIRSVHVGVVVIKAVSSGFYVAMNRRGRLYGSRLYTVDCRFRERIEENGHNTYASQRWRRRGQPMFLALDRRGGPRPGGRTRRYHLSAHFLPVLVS
PGC1a acetyl inh – PGC1a acetylation modulation, inhibitor mode; U2OS PGC1a acetylation, AlphaScreen anti-acetyl-lysine; with virally co-expressed GCN5 acetyltransferase; inhibition, % at 15.6 µM; hit rate 0.17% among 350,000;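 active = every replicate shows inhibition of at least 40%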
FN deposition inh – fibronectin deposition inhibition; AID 743247; inhibition, % at 12.6 µM; AH1F fibroblasts, Alexa488-fibronectin deposition fluorescence, overnight; hit rate 0.086% among 350,000;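 active = mean inhibition across replicates of 30% or more, regardless of how many single replicates reach that level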
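Schedule: 1 h cell adhesion before compound, then overnight fibronectin incubation; test system: AH1F fibroblast monolayer depositing Alexa488-labelled fibronectin into matrix; quantity: 10000 AH1F cells per well; probe or stimulus: fluorescent fibronectin at 24 nM final; signal: fluorescence, ex 485 nm, em 525 nm; evaluation: percent inhibition as loss of matrix-bound fibronectin fluorescence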
ERAP1 HTS inh – ERAP1 (human) enzyme inhibition; Q9NZ08; inhibition, % at 10.7 µM; AID 652197; recombinant ERAP1, Leu-AMC fluorescence, 60 min; hit rate 0.15% among 340,000;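 active = mean replicate inhibition of at least 30%, or all replicates individually reaching that 30% level; inactive = mean below 30% and not every replicate reaching it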
Numbers stand for hits. Most compounds without a hit are left out; they make up all but 2.2% or so of the library.

`CC(=O)c1ccc(NC(=S)Nc2cccc3ccccc23)cc1` gave SIRT5 inh inactive, FGF22 binding inactive, FN deposition inh inactive and ERAP1 HTS inh inactive.
C[C@@H]1CN([C@H](C)CO)S(=O)(=O)c2ccc(C3=CCCC3)cc2O[C@H]1CN(C)Cc1ccccc1 was read as SIRT5 inh inactive, FGF22 binding inactive, PGC1a acetyl inh inactive and ERAP1 HTS inh inactive.
Screening c1ccc(COc2ccc(-c3cc4nc(NCc5ccc6c(c5)OCO6)ccn4n3)cc2)cc1 returned FGF22 binding inactive, FN deposition inh inactive and ERAP1 HTS inh inactive.
Cc1cc(NC(=O)CCc2c[nH]c3ccccc23)ccc1Oc1cccnc1 was read as FGF22 binding inactive, FN deposition inh inactive and ERAP1 HTS inh inactive.
Cc1ccc(NCC(=O)N/N=C/c2cc(O)ccc2[N+](=O)[O-])cc1 was read as SIRT5 inh inactive, FGF22 binding 43.0, PGC1a acetyl inh inactive, FN deposition inh inactive and ERAP1 HTS inh inactive.
Screening CCCNC(=O)Nc1ccc2c(c1)OC[C@@H](C)N(CC1CCCC1)C[C@@H](C)[C@@H](OC)CN(C)C2=O returned SIRT5 inh inactive, PGC1a acetyl inh inactive, FN deposition inh inactive and ERAP1 HTS inh inactive.
For O=C(O)COc1ccccc1/C=N/NC(=O)CSc1nnc(SCc2ccc(Cl)cc2)s1 the results were SIRT5 inh inactive, FGF22 binding inactive, PGC1a acetyl inh inactive and FN deposition inh inactive.
COc1ccccc1NC(=O)Nc1ccc2c(c1)C(=O)N(C)C[C@H](OC)[C@H](C)CN(C)[C@H](C)CO2 was read as SIRT5 inh 19, PGC1a acetyl inh inactive and FN deposition inh inactive.
Screening COc1ccc(NC(=O)N(C)C[C@H]2Oc3ccc(NS(=O)(=O)c4ccc(C)cc4)cc3C(=O)N([C@H](C)CO)C[C@H]2C)cc1 returned PGC1a acetyl inh inactive.
`O=C1/C(=C/C=C/c2ccco2)SC(=S)N1NS(=O)(=O)c1ccccc1` gave SIRT5 inh 43, FGF22 binding inactive, PGC1a acetyl inh inactive, FN deposition inh inactive and ERAP1 HTS inh inactive.
O=C(Nc1ccccc1N1CCCCC1)C1=COCCO1 was read as SIRT5 inh inactive, FGF22 binding inactive, PGC1a acetyl inh inactive, FN deposition inh inactive and ERAP1 HTS inh inactive.
Screening CCOC(=O)N(O)c1ccc(C=Cc2ccccc2)cc1 returned SIRT5 inh inactive, FGF22 binding inactive, PGC1a acetyl inh 49, FN deposition inh inactive and ERAP1 HTS inh inactive.
C[C@H](CO)N1C[C@H](C)[C@H](CN(C)C(=O)Nc2ccc(C(F)(F)F)cc2)OCCCC[C@H](C)Oc2ccc(N(C)C)cc2C1=O was read as PGC1a acetyl inh inactive.
For CCOC(=O)c1c(C)[nH]c(C)c1C(=O)COC(=O)c1cc(OC)c(OC)cc1OC the results were SIRT5 inh 19, FGF22 binding inactive, PGC1a acetyl inh inactive, FN deposition inh inactive and ERAP1 HTS inh inactive.
`CCNC(=O)C[C@@H]1CC[C@@H]2[C@H](COc3ccc(NC(=O)Nc4ccccc4OC)cc3C(=O)N2C)O1` gave SIRT5 inh inactive, FGF22 binding inactive, PGC1a acetyl inh inactive, FN deposition inh inactive and ERAP1 HTS inh inactive.
For Cc1csc(N2CCCC2=O)n1 the results were SIRT5 inh 21, FGF22 binding inactive, PGC1a acetyl inh inactive, FN deposition inh inactive and ERAP1 HTS inh inactive.
`C[C@@H]1CN([C@H](C)CO)C(=O)Cc2cc(NC(=O)Nc3ccc(F)cc3)ccc2O[C@H]1CN(C)Cc1ccc(C(F)(F)F)cc1` gave SIRT5 inh inactive, FGF22 binding inactive, PGC1a acetyl inh inactive, FN deposition inh inactive and ERAP1 HTS inh inactive.
For C[C@H]1CN([C@@H](C)CO)C(=O)Cc2cc(NC(=O)CCN3CCOCC3)ccc2O[C@@H]1CN(C)C(=O)Nc1cccc2ccccc12 the results were SIRT5 inh inactive, FGF22 binding inactive, PGC1a acetyl inh inactive, FN deposition inh inactive and ERAP1 HTS inh inactive.
`O=C(CNC(=O)c1cccc(Br)c1)N/N=C/c1ccc[nH]1` gave SIRT5 inh inactive, FGF22 binding 43, PGC1a acetyl inh inactive, FN deposition inh inactive and ERAP1 HTS inh inactive.
Screening Clc1ccc(-c2nc3c4ccccc4ccn3c2Cc2cccc(Cl)c2)cc1 returned SIRT5 inh inactive, FGF22 binding inactive, FN deposition inh inactive and ERAP1 HTS inh inactive.
Screening CCCC#Cc1cnc2c(c1)C(=O)N([C@@H](C)CO)C[C@H](C)[C@H](CN(C)C(=O)Nc1ccccc1F)O2 returned SIRT5 inh inactive, FGF22 binding inactive, PGC1a acetyl inh inactive and ERAP1 HTS inh inactive.
`COCCn1cc(C(=O)c2ccccc2OCC(=O)Nc2cc(C)on2)cc(C#N)c1=O` gave PGC1a acetyl inh inactive.
O=C(O)c1ccccc1/C=N/NC(=O)c1cc(-c2ccco2)nc2ccccc12 was read as SIRT5 inh 19, FGF22 binding inactive, PGC1a acetyl inh inactive, FN deposition inh inactive and ERAP1 HTS inh inactive.
`O=c1[nH]c(CN2CCOCC2)nc2ccccc12` gave SIRT5 inh inactive, FGF22 binding 43, PGC1a acetyl inh inactive, FN deposition inh inactive and ERAP1 HTS inh inactive.
COc1ccc(S(=O)(=O)N2CCCC(C(=O)NCCN3CCOCC3)C2)cc1C (stereo not given) was read as FGF22 binding 43, FN deposition inh inactive and ERAP1 HTS inh inactive.
`FC(F)c1nnc2c(Cl)cc(C(F)(F)F)cn12` gave SIRT5 inh inactive, FGF22 binding 44, FN deposition inh inactive and ERAP1 HTS inh inactive.
COc1ccccc1N1CCN(C(=O)CCN2C(=O)c3cccc4cccc(c34)C2=O)CC1 was read as SIRT5 inh inactive, FGF22 binding 45, FN deposition inh inactive and ERAP1 HTS inh inactive.
For CN(CC(=O)Nc1ccccc1Cl)C(=O)COC(=O)c1ccc(-c2ccc(O)cc2)cc1 the results were SIRT5 inh inactive, FGF22 binding inactive, PGC1a acetyl inh inactive, FN deposition inh inactive and ERAP1 HTS inh inactive.
Screening COc1ccc(-n2c(=O)c3ccccc3n(CC(=O)NCC3CCCO3)c2=O)cc1 (stereo not given) returned SIRT5 inh inactive, FGF22 binding 44, PGC1a acetyl inh inactive, FN deposition inh inactive and ERAP1 HTS inh inactive.
Screening CC[N+](C)(CC)CC(=O)OCC1C(C)C=C(C)CC1C (stereo not given) returned SIRT5 inh inactive, FGF22 binding inactive, PGC1a acetyl inh inactive, FN deposition inh inactive and ERAP1 HTS inh 106.
C[C@H]1CN([C@@H](C)CO)C(=O)c2cccc(NS(=O)(=O)c3cn(C)cn3)c2O[C@H]1CN(C)Cc1ccc(Oc2ccccc2)cc1 was read as SIRT5 inh 29, FGF22 binding inactive, PGC1a acetyl inh inactive, FN deposition inh inactive and ERAP1 HTS inh inactive.
Cc1nc(S/C(=C\c2ccc(OCc3ccccc3Cl)cc2)C(=O)O)n[nH]1 was read as PGC1a acetyl inh inactive.
Cc1c(-c2ccc(OCCN3CCOCC3)cc2)c(=O)oc2ccc3ccccc3c12 was read as SIRT5 inh 19, FGF22 binding inactive, FN deposition inh inactive and ERAP1 HTS inh inactive.
CN1CCN(C(=O)/C(=C\c2cccnc2)NC(=O)c2cccc(Br)c2)CC1 was read as SIRT5 inh inactive, FGF22 binding 1.4, PGC1a acetyl inh inactive, FN deposition inh inactive and ERAP1 HTS inh inactive.
For O=C(O)c1cc(-c2ccc(/C=C3\NC(=O)N(c4ccc(Cl)cc4)C3=O)o2)ccc1Cl the results were SIRT5 inh 20 and ERAP1 HTS inh inactive.
